Results from ChEMBL document CHEMBL1156073, “Hydroxamic acids as a novel family of serine racemase inhibitors: mechanistic analysis reveals different modes of interaction with the pyridoxal-5'-phosphate cofactor” (J Med Chem, 2009).
pIC50, pKi: −log10 of the molar value. Active and inactive are the calls of the source. No cut-off for these calls is given here.

Experiments:
[1] = Binding affinity to 30 mM pyridoxal-5'-phosphate assessed as formation of PLP-aldimine by ESI-MS analysis
[2] = molecular target: T1, Serine racemase (Mus musculus) (UniProt Q9QZX7); test: Inhibition of mouse recombinant serine racemase expressed in Escherichia coli MC1061 assessed as formation of D-serine at 5 mM after 30 mins by HPLC analysis
T1 sequence (whole entry): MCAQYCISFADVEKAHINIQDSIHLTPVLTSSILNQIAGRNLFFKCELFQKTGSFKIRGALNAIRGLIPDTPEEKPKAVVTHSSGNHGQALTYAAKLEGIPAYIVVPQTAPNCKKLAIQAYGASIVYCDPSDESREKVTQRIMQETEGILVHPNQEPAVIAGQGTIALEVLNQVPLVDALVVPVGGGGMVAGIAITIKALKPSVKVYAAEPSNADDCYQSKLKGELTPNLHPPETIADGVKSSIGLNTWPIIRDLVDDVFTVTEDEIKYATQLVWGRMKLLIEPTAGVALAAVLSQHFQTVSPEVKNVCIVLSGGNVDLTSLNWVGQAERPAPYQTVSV
Outline: (§1)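 Mouse SR (E. coli MC1061, arabinose-induced, three-step chromatography, ~90% pure) incubated in pH 8.0 buffer with 10 μM PLP, 1 mM ATP, 1 mM MgCl2, 5 mM DTT. Screening used 5 mM L-serine and 5 mM test compound; IC50 runs varied inhibitor at 5 mM L-serine. 30 min at 37 C, stopped with 0.3 M HClO4; D-serine quantified by HPLC. Duplicate or triplicate runs.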

[3] = Binding affinity to pyridoxal-5'-phosphate assessed as formation of syn- and anti-PLP-aldoxime after 20 hrs by NMR spectroscopy
Outline: (§2)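 Compound and PLP solutions prepared in 100 mM phosphate buffer in D2O, pD held near 8.0; chemical shifts followed by NMR after mixing.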

[4] = Chemical stability assessed as hydrolysis-associated hydroxylamine formation at 0.5 mM after 1 hr in phosphate buffer of pH 8; type: physicochemical; details: pH 8, 1 h, 500 µM
Outline: (§3)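 Compound at 0.5 mM or 0.05 mM, diluted from fresh 10 mM stocks, held in 100 mM phosphate buffer pH 8.0 or 7.4 at room temperature for 0, 30 or 60 min. Picrylsulfonic acid then added; released hydroxylamine read as absorbance at 494 nm 15 min later.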

[5] = Binding affinity to pyridoxal-5'-phosphate assessed as formation of syn- and anti-PLP-aldoxime by NMR spectroscopy; outline: as §2
[6] = Binding affinity to pyridoxal-5'-phosphate assessed as formation of PLP-aldoxime by ESI-MS analysis
Outline: (§4)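 Compound weighed into PLP stock at about 1:1 molar ratio with PLP, with or without 200 mM ammonium sulfate pH 8.0. Mixture diluted 40- to 100-fold in water and analysed by ESI-MS in negative ion mode.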

[7] = Chemical stability assessed as hydrolysis-associated hydroxylamine formation at 0.5 mM after 1 hr in phosphate buffer of pH 7.4; type: physicochemical; details: pH 7.4, 1 h, 500 µM; outline: as §3
[8] = Binding affinity to pyridoxal-5'-phosphate assessed as formation of PLP-aldoxime at 5 mM after 1 hr by UV/vis spectroscopy
Outline: (§5)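 PLP and compound solutions in 100 mM phosphate buffer pH 8.0 mixed 1:1, giving 300 μM PLP and 5 mM compound final. Incubated 1 h at room temperature, then absorbance scanned from 310 to 500 nm.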

[9] = molecular target: T2, L-serine dehydratase/L-threonine deaminase (Rattus norvegicus) (UniProt P09367); test: Inhibition of rat SDH expressed in Escherichia coli BL21-RIL assessed as formation of pyruvate at 5 mM in phosphate buffer of pH 8 treated for 15 to 20 mins before addition of substrate by HPLC analysis in presence of 10 uM PLP
T2 sequence (whole entry): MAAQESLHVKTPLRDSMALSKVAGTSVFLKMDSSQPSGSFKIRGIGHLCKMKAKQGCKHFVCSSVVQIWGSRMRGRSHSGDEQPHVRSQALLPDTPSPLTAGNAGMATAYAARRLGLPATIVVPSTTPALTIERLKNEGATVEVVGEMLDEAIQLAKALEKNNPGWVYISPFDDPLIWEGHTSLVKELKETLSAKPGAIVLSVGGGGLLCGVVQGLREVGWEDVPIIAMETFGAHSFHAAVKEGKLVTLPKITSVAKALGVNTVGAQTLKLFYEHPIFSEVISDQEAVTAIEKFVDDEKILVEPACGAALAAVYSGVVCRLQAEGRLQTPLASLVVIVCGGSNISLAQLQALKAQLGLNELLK
Outline: (§6)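 Enzyme in 50 mM phosphate buffer pH 8.0 with 10 μM PLP, preincubated with 5 mM inhibitor at room temperature for 15-20 min. Substrate added near KM: alanine racemase 5 mM D-alanine (L-alanine formed); SDH 50 mM L-serine (SDH partially purified, ~50%, from E. coli BL21-RIL); transaminase 5 mM L-aspartic acid plus 5 mM α-ketoglutarate. Products analysed by HPLC.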

[10] = Binding affinity to pyridoxal-5'-phosphate assessed as compound remaining after 12 days by NMR spectroscopy; outline: as §2
[11] = molecular target: T1, Serine racemase (Mus musculus); test: Inhibition of mouse recombinant serine racemase expressed in Escherichia coli MC1061 assessed as formation of D-serine at 5 mM in phosphate buffer of pH 8 treated for 15 to 20 mins before addition of substrate by HPLC analysis in presence of 10 uM PLP
[12] = Inhibition of broad-range bacterial transaminase assessed as formation of L-glutamic acid at 5 mM in phosphate buffer of pH 8 treated for 15 to 20 mins before addition of substrate by HPLC analysis in presence of 10 uM PLP; outline: as §6
[13] = molecular target: T3, Serine racemase (Homo sapiens) (UniProt Q9GZT4); test: Inhibition of human recombinant serine racemase assessed as formation of D-serine at 5 mM in phosphate buffer of pH 8 treated for 15 to 20 mins before addition of substrate by HPLC analysis in presence of 10 uM PLP
T3 sequence (whole entry): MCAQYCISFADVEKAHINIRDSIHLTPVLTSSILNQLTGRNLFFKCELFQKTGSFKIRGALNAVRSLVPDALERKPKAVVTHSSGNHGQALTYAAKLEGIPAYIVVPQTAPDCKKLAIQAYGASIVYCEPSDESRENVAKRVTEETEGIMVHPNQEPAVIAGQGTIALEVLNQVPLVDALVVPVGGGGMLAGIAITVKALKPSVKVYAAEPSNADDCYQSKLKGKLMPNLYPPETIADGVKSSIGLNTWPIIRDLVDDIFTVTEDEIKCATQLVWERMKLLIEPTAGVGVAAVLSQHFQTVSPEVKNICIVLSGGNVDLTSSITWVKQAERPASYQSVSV
Outline: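 Recombinant human SR assayed as for mouse SR: pH 8.0 buffer with 10 μM PLP, 1 mM ATP, 1 mM MgCl2, 5 mM DTT, 5 mM L-serine and 5 mM compound. Incubated 30 min at 37 C, stopped with HClO4; D-serine measured by HPLC.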

[14] = molecular target: T4, Alanine racemase (Geobacillus stearothermophilus) (UniProt P10724); test: Inhibition of Bacillus stearothermophilus alanine racemase assessed as formation of L-alanine at 5 mM in phosphate buffer of pH 8 treated for 15 to 20 mins before addition of substrate by HPLC analysis in presence of 10 uM PLP; outline: as §6
T4 sequence (whole entry): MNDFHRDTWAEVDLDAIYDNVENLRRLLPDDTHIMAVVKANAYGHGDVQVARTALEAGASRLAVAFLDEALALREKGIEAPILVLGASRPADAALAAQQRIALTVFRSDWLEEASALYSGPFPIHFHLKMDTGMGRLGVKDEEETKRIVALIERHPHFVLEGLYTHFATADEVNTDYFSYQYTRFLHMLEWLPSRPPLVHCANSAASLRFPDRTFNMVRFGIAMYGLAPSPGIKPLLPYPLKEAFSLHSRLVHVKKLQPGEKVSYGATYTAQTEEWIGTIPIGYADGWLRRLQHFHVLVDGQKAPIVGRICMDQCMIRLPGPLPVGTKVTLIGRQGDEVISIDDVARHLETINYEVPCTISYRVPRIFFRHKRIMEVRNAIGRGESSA

[15] = Binding affinity to pyridoxal-5'-phosphate assessed as formation of PLP-aldimine at active site by ESI-MS analysis; outline: as §4
Serine racemase [16] = molecular target: T5, Serine racemase (Mus musculus, UniProt Q9QZX7); test: Inhibition of mouse recombinant serine racemase expressed in Escherichia coli MC1061 assessed as formation of D-serine after 30 mins by HPLC analysis; outline: as §1
T5 sequence (Q9QZX7 whole entry): T1 sequence (whole entry)

[17] = Chemical stability assessed as hydrolysis-associated hydroxylamine formation at 0.05 mM after 1 hr in phosphate buffer of pH 8; type: physicochemical; details: pH 8, 1 h, 50 µM; outline: as §3
[18] = molecular target: T1, Serine racemase (Mus musculus); test: (§7) Inhibition of mouse recombinant serine racemase expressed in Escherichia coli MC1061 assessed as formation of D-serine after 30 mins by Linewaver-burk and Eadie-Hofstee plot analysis
Outline: (§8)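 Mouse SR racemization at varied L-serine and inhibitor concentrations, pH 8.0, 10 μM PLP, 30 min at 37 C. End-point HPLC measured D-serine peak area relative to a glycine internal standard, in triplicate. Global nonlinear fit followed by linear transformation.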

[19] = molecular target: T1, Serine racemase (Mus musculus); test: Inhibition of mouse recombinant serine racemase expressed in Escherichia coli MC1061 assessed as formation of D-serine at 5 mM treated for 15 to 20 mins before addition of substrate by HPLC analysis in presence of increasing concentration of PLP
[20] = Chemical stability assessed as hydrolysis-associated hydroxylamine formation at 0.05 mM after 1 hr in phosphate buffer of pH 7.4; type: physicochemical; details: pH 7.4, 1 h, 50 µM; outline: as §3
[21] = molecular target: T3, Serine racemase (Homo sapiens); test: Inhibition of human recombinant serine racemase assessed as formation of D-serine at 5 mM treated for 15 to 20 mins before addition of substrate by HPLC analysis in presence of increasing concentration of PLP
Serine racemase [22] = molecular target: T5, Serine racemase; test: Inhibition of mouse recombinant serine racemase transfected in bacterial expression system
Serine racemase [23] = molecular target: T5, Serine racemase; test: as §7; outline: as §8
[24] = molecular target: T1, Serine racemase (Mus musculus); test: Inhibition of mouse recombinant serine racemase expressed in Escherichia coli MC1061 assessed as formation of D-serine at 5 mM after 30 mins by HPLC analysis in presence of 5 fold molar excess of MgCl2 over compound
[25] = Binding affinity to pyridoxal-5'-phosphate assessed as formation of PLP-aldimine by NMR spectroscopy; outline: as §2
[26] = Binding affinity to 4-5 mM pyridoxal-5'-phosphate assessed as formation of PLP-aldimine by ESI-MS analysis; outline: as §4
[27] = Binding affinity to pyridoxal-5'-phosphate assessed as PLP-amino acid Schiff base interaction at 5 mM after 1 hr by UV/vis spectroscopy; outline: as §5

N[C@@H](CO)C(=O)O
Activity [1]: Active

O=C(CCCCC(=O)NO)NO
inhibition [2]: inactive
Activity [3]: inactive
Stability [4]: Stable
Activity [5]: inactive
Activity [6]: inactive
Stability [7]: Stable
Activity [8]: inactive

O=C(NO)c1ccc([N+](=O)[O-])cc1
inhibition [2]: inactive

O=C(NO)C(=O)NO
inhibition [2]: inactive
inhibition [9]: inactive
Activity [10]: 20%
inhibition [11]: inactive
Stability [4]: Stable
inhibition [12]: inactive
Activity [5]: inactive
Activity [6]: inactive
Stability [7]: Stable
inhibition [13]: inactive
Activity [8]: inactive
inhibition [14]: inactive

NCC(=O)NO
inhibition [2]: inactive
Activity [15]: inactive
Activity [1]: Active

CC(O)C(N)C(=O)NO (stereo not given)
inhibition [2]: inactive
Activity [15]: inactive
Activity [1]: Active

Nc1ccc(C(=O)NO)cc1
inhibition [2]: inactive

O=C(CCC(=O)NO)NO [SUCCINODIHYDROXAMIC ACID]
pIC50 (Serine racemase [16]): 4.05
Stability [17]: Unstable
inhibition [11]: Active
Ki [18]: 3.6 µM
inhibition [19]: inactive
Stability [20]: Unstable
Activity [5]: Active
Activity [6]: Active
Activity [8]: Active
inhibition [21]: inactive

N[C@@H](C(=O)O)[C@H](O)C(=O)O
pKi (Serine racemase [22]): 4.37

O=C(NO)c1ccc(Cl)cc1
inhibition [2]: inactive

CC(=O)NO
inhibition [2]: inactive
Activity [5]: Active
Activity [6]: inactive
Activity [8]: inactive

O=C(CCCC(=O)NO)NO [GLUTARODIHYDROXAMIC ACID]
pIC50 (Serine racemase [16]): 3.77
Activity [3]: Active
Stability [17]: Unstable
Stability [20]: Unstable
Activity [6]: Active
Activity [8]: Active

O=C(CC(=O)NO)NO [MALONODIHYDROXAMIC ACID]
pIC50 (Serine racemase [16]): 3.43
Stability [17]: Unstable
inhibition [11]: Active
pKi (Serine racemase [23]): 3.38
inhibition [19]: inactive
Stability [20]: Unstable
Activity [5]: Active
Activity [6]: Active
Activity [8]: Active
inhibition [24]: Active
inhibition [21]: inactive

O=C(CCCCCCC(=O)Nc1ccccc1)NO
inhibition [2]: inactive
Activity [5]: Active
Activity [8]: inactive

N[C@@H](CC(=O)NO)C(=O)O
Activity [25]: Active
pIC50 (Serine racemase [16]): 2.89
Activity [26]: Active
inhibition [9]: Active
inhibition [11]: Active
inhibition [12]: inactive
inhibition [13]: Active
Activity [8]: Active
inhibition [14]: inactive
Activity [27]: Active

O=C(O)CC(=O)O [MALONIC ACID]
pKi (Serine racemase [22]): 4.15

NC(CO)C(=O)NO (stereo not given)
inhibition [2]: inactive
Activity [15]: inactive
Activity [1]: Active

O=C(CCCCCCC(=O)NO)NO [SUBEROHYDROXAMIC ACID]
inhibition [2]: inactive
Activity [3]: inactive
Stability [4]: Stable
Activity [5]: inactive
Activity [6]: inactive
Stability [7]: Stable

NCC(=O)O
Activity [1]: Active
